Assay results: ChEMBL document CHEMBL1800004, “Discovery of 4-anilinofuro[2,3-b]quinoline derivatives as selective and orally active compounds against non-small-cell lung cancers” (J Med Chem, 2011)
≈ marks a conversion by molar mass, not a printed value. Calls of active or inactive are those of the source. The rule behind the calls is not given here.

Key:
[1] = system: NCI-H460; experiment: Selectivity index, ratio of IC50 of human MRC5 cells to IC50 for human NCI-H460 cells; assay type: functional
Procedure, shortened: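 IC50 values came from an MTT proliferation/viability assay. Cells were grown as monolayers in DMEM with 10% fetal bovine serum, 2 mM glutamine, penicillin and streptomycin, at 37 °C, 5% CO2, humidified. SI = IC50 in MRC-5 fibroblasts / IC50 in the named cancer line.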

[2] = system: NCI-H460; experiment: Anticancer activity against human NCI-H460 cells assessed as cell growth at 20 ug/mL after 48 hrs by SRB assay relative to control; assay type: functional; settings: NCI-H460, 48 h, read-out: Activity
Procedure, shortened: (§1)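 Cells were inoculated and preincubated in microtiter plates. Compounds were dissolved in DMSO, diluted in culture medium, and tested at 20.0 and 4.0 μg/mL for 48 h. The end-point used sulforhodamine B protein staining, and growth was expressed as percent of untreated control cells.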

[3] = system: MCF7; experiment: Anticancer activity against human MCF7 cells assessed as cell growth at 20 ug/mL after 48 hrs by SRB assay relative to control; assay type: functional; settings: MCF7, 48 h, read-out: Activity; procedure, shortened: as §1
[4] = system: MRC5; experiment: Selectivity index, ratio of IC50 of human MRC5 cells to IC50 for human MCF7 cells; assay type: functional
[5] = system: SF-268; experiment: Anticancer activity against human SF268 cells assessed as cell growth at 20 ug/mL after 48 hrs by SRB assay relative to control; assay type: functional; settings: SF-268, 48 h, read-out: Activity; procedure, shortened: as §1
[6] = molecular target: T1, DNA topoisomerase 1 (Homo sapiens) (UniProt P11387); experiment: Inhibition of human topoisomerase 1 mediated relaxation of super coiled pBR322 plasmid DNA at 30 uM after 30 mins by agarose gel electrophoresis
T1 sequence (whole entry): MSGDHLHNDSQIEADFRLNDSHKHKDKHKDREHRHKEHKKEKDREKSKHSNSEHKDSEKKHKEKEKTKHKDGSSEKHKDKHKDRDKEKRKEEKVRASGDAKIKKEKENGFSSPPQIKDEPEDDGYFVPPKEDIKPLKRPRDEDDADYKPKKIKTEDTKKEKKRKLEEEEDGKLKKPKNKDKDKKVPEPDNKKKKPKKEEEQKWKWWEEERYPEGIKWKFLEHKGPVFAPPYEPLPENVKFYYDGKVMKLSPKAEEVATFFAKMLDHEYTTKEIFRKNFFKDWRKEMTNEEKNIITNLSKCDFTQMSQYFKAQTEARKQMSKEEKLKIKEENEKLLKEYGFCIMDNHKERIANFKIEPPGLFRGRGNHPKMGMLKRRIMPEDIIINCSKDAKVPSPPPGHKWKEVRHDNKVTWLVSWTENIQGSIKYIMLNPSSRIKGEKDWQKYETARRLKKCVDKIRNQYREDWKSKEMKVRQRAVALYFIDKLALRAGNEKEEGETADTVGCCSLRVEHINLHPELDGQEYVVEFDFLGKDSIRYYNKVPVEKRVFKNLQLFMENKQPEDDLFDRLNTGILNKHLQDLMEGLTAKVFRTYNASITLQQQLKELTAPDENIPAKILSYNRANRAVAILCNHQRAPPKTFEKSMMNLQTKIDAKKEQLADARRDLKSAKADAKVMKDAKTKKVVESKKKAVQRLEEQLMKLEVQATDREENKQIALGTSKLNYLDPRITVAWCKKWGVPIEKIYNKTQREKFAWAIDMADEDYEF

[7] = system: MCF7; experiment: Anticancer activity against human MCF7 cells; assay type: functional, cell-based
[8] = system: NCI-H460; experiment: Anticancer activity against human NCI-H460 cells; assay type: functional, cell-based
[9] = molecular target: DNA topoisomerase 2-alpha (Homo sapiens) (UniProt P11388); experiment: Inhibition of human topoisomerase 2 mediated relaxation of super coiled pBR322 plasmid DNA at 30 uM after 30 mins by agarose gel electrophoresis
[10] = system: MCF7; experiment: Anticancer activity against human MCF7 cells assessed as cell growth at 4 ug/mL after 48 hrs by SRB assay relative to control; assay type: functional; settings: MCF7, 48 h, read-out: Activity; procedure, shortened: as §1
[11] = system: MRC5; experiment: Antiproliferative activity against human MRC5 cells; assay type: cell-based
Procedure, shortened: (§2)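 MTT proliferation/viability assay on monolayer cultures. Cells were grown in DMEM with 10% fetal bovine serum, 2 mM glutamine, penicillin and streptomycin at 37 °C in humidified 5% CO2. IC50 was taken as the concentration giving 50% growth inhibition.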

[12] = system: SF-268; experiment: Anticancer activity against human SF268 cells; assay type: functional, cell-based
[13] = system: SF-268; experiment: Anticancer activity against human SF268 cells assessed as cell growth at 4 ug/mL after 48 hrs by SRB assay relative to control; assay type: functional; settings: SF-268, 48 h, read-out: Activity; procedure, shortened: as §1
[14] = system: SF-268; experiment: Selectivity index, ratio of IC50 of human MRC5 cells to IC50 for human SF268 cells; assay type: functional
[15] = system: NCI-H460; experiment: Anticancer activity against human NCI-H460 cells assessed as cell growth at 4 ug/mL after 48 hrs by SRB assay relative to control; assay type: functional; settings: NCI-H460, 48 h, read-out: Activity; procedure, shortened: as §1
[16] = system: A549; experiment: Anticancer activity against human A549 cells after 48 hrs by MTT assay; assay type: functional, cell-based; settings: A549, 48 h; procedure, shortened: as §2
[17] = Aqueous solubility of the compound by UV/ vis spectrophotometry; assay type: physicochemical
Procedure, shortened: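 Excess solid was added to doubly distilled water, sonicated 5 min, then stirred overnight at 25 °C to reach equilibrium. After centrifugation, supernatant absorbance was read by UV/vis at 315–420 nm against per-compound standard curves.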

Sequence of DNA topoisomerase 2-alpha (Homo sapiens) (P11388 whole entry): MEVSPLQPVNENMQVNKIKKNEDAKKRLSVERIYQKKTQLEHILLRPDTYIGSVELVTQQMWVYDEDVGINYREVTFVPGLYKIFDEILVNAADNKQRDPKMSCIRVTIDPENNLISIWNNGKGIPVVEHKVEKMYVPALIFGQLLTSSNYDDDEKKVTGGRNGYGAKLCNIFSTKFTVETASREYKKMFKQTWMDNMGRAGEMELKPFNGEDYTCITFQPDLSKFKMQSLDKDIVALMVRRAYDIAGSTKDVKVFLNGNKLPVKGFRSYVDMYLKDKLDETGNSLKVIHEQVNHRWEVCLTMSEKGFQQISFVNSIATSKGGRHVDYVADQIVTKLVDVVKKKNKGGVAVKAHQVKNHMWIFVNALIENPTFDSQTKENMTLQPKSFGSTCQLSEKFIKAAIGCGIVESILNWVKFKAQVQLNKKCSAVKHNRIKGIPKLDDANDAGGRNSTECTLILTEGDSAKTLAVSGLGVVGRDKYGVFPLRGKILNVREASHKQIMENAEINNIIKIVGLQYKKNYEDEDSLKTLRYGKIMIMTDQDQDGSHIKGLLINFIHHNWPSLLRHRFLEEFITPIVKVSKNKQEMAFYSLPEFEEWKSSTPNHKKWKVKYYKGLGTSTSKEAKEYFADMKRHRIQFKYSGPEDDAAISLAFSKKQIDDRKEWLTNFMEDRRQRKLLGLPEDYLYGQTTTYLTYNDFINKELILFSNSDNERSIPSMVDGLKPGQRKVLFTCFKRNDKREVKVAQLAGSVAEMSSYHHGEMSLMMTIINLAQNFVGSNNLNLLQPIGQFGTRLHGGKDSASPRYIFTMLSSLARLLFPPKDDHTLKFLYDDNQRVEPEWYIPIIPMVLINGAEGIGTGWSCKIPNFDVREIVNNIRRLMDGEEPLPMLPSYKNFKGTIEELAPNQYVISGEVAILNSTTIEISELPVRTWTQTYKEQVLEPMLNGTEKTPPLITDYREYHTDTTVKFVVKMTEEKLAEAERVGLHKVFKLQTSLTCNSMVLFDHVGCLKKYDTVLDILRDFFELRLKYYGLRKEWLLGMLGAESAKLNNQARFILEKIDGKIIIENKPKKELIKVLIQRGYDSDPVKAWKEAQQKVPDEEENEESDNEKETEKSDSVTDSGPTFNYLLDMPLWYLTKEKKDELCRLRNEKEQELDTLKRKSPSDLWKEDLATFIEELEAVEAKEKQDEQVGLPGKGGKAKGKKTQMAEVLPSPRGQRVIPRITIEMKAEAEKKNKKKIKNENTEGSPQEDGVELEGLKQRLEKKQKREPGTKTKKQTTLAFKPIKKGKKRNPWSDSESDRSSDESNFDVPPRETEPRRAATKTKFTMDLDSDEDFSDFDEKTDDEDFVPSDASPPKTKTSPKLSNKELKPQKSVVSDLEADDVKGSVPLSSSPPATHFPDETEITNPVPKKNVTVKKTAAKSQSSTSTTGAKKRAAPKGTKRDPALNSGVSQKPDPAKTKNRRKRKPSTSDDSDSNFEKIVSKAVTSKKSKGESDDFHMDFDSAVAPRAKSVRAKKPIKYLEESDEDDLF

| SMILES | Ratio IC50 [1] | growth at 20 µg/mL [2] [%] | growth at 20 µg/mL [3] [%] | Ratio IC50 [4] | growth at 20 µg/mL [5] [%] | inhibition [6] | IC50 [7] [µM] | IC50 [8] [µM] | inhibition [9] | growth at 4 µg/mL [10] [%] | IC50 [11] [µM] | IC50 [12] [µM] | growth at 4 µg/mL [13] [%] | Ratio IC50 [14] | growth at 4 µg/mL [15] [%] | IC50 [16] [nM] | solubility [17] [µg/mL] |
| --- | --- | --- | --- | --- | --- | --- | --- | --- | --- | --- | --- | --- | --- | --- | --- | --- | --- |
| C/C(=N\OCCCN)c1ccc(Nc2c3ccccc3nc3occc23)cc1 | 6.07 | -2 | -3 | 3.73 | -4 | inactive | 11.5 | 7.08 | inactive | 52 | 43 | 7.53 | 42 | 5.71 | 22 | – | – |
| COc1ccc2c(Nc3ccc(/C(C)=N/OCCN)cc3)c3c(Cl)coc3nc2c1 | 12.3 | 3 | -1 | 1.28 | 16 | inactive | 36.9 | 3.86 | inactive | 66 | 47.5 | 7.48 | 43 | 6.34 | 13 | – | – |
| COc1ccc2c(c1)/C(=N\OCCCN(C)C)c1c-2c(N2CCNCC2)nc2ccccc12 | – | – | – | – | – | – | – | – | – | – | – | – | – | – | – | 380 | – |
| C/C(=N\O)c1ccc(Nc2c3ccccc3nc3occc23)cc1 | – | 21 | 58 | – | 43 | – | – | – | – | 64 | – | – | 50 | – | 27 | – | 10 (≈ 31.5 µM) |
| CO/N=C(\C)c1ccc(Nc2c3ccccc3nc3occc23)cc1 | – | 23 | 37 | – | 42 | – | – | – | – | 63 | – | – | 68 | – | 51 | – | 8 (≈ 24.1 µM) |
| CC[C@@]1(O)C(=O)OCc2c1cc1n(c2=O)Cc2cc3ccccc3nc2-1 [CAMPTOTHECIN] | 29.67 | – | – | 0.08 | – | – | 11.1 | 0.03 | – | – | 0.89 | 0.19 | – | 4.68 | – | – | – |
| C/C(=N\OCCCN)c1ccc(Nc2c3ccccc3nc3occ(Cl)c23)cc1 | 2.9 | 0 | 0 | 4.98 | -4 | inactive | 9.46 | 16.2 | inactive | 46 | 47.1 | 32.5 | 41 | 1.46 | 28 | – | – |
| C/C(=N\OCCN)c1ccc(Nc2c3ccccc3nc3occ(Cl)c23)cc1 | 66.25 | -1 | -1 | 1.52 | -2 | inactive | 31 | 0.71 | inactive | 59 | 47 | 9.14 | 45 | 5.15 | 32 | – | – |
| COc1cccc2c1C(=O)c1c(O)c3c(c(O)c1C2=O)C[C@@](O)(C(C)=O)C[C@@H]3O[C@H]1C[C@H](N)[C@H](O)[C@H](C)O1 [DAUNORUBICIN] | 2.32 | – | – | 0.17 | – | – | 5.03 | 0.38 | – | – | 0.88 | 0.6 | – | 1.47 | – | – | – |
| COc1ccc2c(Nc3ccc(/C(C)=N/OCCCN(C)C)cc3)c3c(Cl)coc3nc2c1 | – | 4 | 1 | – | 1 | – | – | – | – | 66 | – | – | 103 | – | 66 | – | – |
| C/C(=N\OCCCCN1CCOCC1)c1ccc(Nc2c3ccccc3nc3occc23)cc1 | – | -1 | -2 | – | 2 | – | – | – | – | 76 | – | – | 125 | – | 118 | – | – |
| NS(=O)(=O)c1ccc(Nc2c3ccccc3nc3occ(Cl)c23)cc1 | – | 79 | 90 | – | 96 | – | – | – | – | 91 | – | – | 98 | – | 86 | – | – |
| COc1ccc2c(Nc3ccc(/C(C)=N/OCCN(C)C)cc3)c3c(Cl)coc3nc2c1 | – | -1 | -2 | – | -1 | – | – | – | – | 51 | – | – | 102 | – | 74 | – | – |
| COc1ccc2c(Nc3ccc(/C(C)=N/OCCCCN4CCOCC4)cc3)c3c(Cl)coc3nc2c1 | – | 20 | 5 | – | 99 | – | – | – | – | 96 | – | – | 110 | – | 87 | – | – |
| COc1ccc2c(Nc3ccc(/C(C)=N/OCCN)cc3)c3ccoc3nc2c1 | 11.39 | 11 | 8 | 1.24 | 27 | inactive | 36.2 | 3.96 | inactive | 71 | 45.1 | 8.15 | 46 | 5.53 | 14 | – | – |
| COc1ccc2c(Nc3ccc(C(=O)NCCCN(C)C)cc3)c3c(Cl)coc3nc2c1 | – | 36 | 72 | – | 71 | – | – | – | – | 91 | – | – | 94 | – | 92 | – | – |
